Laboratory results taken from ChEMBL document CHEMBL1152300, “Ligand specificity of constitutive androstane receptor as probed by induced-fit docking and mutagenesis” (J Med Chem, 2008).
Blank lines part the entries; values can stand above or below the compound they belong to.

Columns and labels:
Type in all cases: cell-based
[1] = target: Nuclear receptor subfamily 1 group I member 3 (Mus musculus, UniProt O35627, H213A); test: Enhancement of nuclear co-repressor receptor binding to mouse CAR H213A mutant […] at 10 uM by yeast two-hybrid assay
Summary of the method: (§1)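 Yeast two-hybrid: yeast expressing wild-type or mutant mouse CAR LBD plus SRC-1 or NCoR, selected on SD medium lacking Leu and Trp. Pooled colonies treated with DMSO or test chemical for 3.5 h. β-Galactosidase normalized to cell density. SRC-1 reference: wild-type + DMSO = 100. NCoR reference: 10 µM androstenol = 100. Mean ± SD, two independent determinations, each in triplicate.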

[2] = target: T1, Nuclear receptor subfamily 1 group I member 3 (Mus musculus, UniProt O35627, L253F); test: Effect on steroid receptor coactivator 1 binding to mouse CAR L253F mutant […] at 1 uM by yeast two-hybrid assay; conditions: read-out: Activity
Summary of the method: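 Yeast two-hybrid assay. Yeast co-expressing wild-type or mutant mouse CAR LBD and the SRC-1 partner were selected on SD plates lacking leucine and tryptophan. Random colonies were pooled and amplified, then treated with DMSO or test chemical for 3.5 h. β-galactosidase activity was normalized to cell density and set relative to wild-type mCAR + SRC-1 with DMSO (=100). Mean ± standard deviation of two determinations, each in triplicate.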

[3] = target: Nuclear receptor subfamily 1 group I member 3 (Mus musculus, UniProt O35627, N175A); test: Decrease in steroid receptor co-activator 1 binding to mouse CAR N175A mutant […] at 1 uM by yeast two-hybrid assay; conditions: read-out: Activity
Summary of the method: (§2)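 Yeast expressing wild-type or mutant mouse CAR LBD plus SRC-1, selected on SD plates lacking leucine and tryptophan. Pooled colonies treated with DMSO or compound for 3.5 h. β-Galactosidase activity normalized to cell density. Reference is wild-type CAR + SRC-1 with DMSO (=100). Mean ± SD of two independent determinations, each in triplicate.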

[4] = target: Nuclear receptor subfamily 1 group I member 3 (Mus musculus, UniProt O35627, T350M); test: Effect on nuclear co-repressor receptor binding to mouse CAR T350M mutant […] at 1 uM by yeast two-hybrid assay; conditions: read-out: Activity
Summary of the method: as §2, with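 “NCoR,” for “SRC-1,”, “10 µM androstenol” for “wild-type CAR + SRC-1 with DMSO”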

[5] = target: T2, Nuclear receptor subfamily 1 group I member 3 (Mus musculus, UniProt O35627, F171A); test: Effect on steroid receptor co-activator 1 binding to mouse CAR F171A mutant […] at 1 uM by yeast two-hybrid assay; conditions: read-out: Activity; summary of the method: as §2
[6] = target: T3, Nuclear receptor subfamily 1 group I member 3 (Mus musculus, UniProt O35627, F171L); test: Effect on steroid receptor co-activator 1 binding to mouse CAR F171L mutant […] at 2 uM by yeast two-hybrid assay; conditions: read-out: Activity; summary of the method: as §1
[7] = target: T2, Nuclear receptor subfamily 1 group I member 3; test: Activation of mouse CAR F171A mutant expressed in HEK293 cells at 2 uM by mammalian one-hybrid assay; conditions: hek293, 2 µM
Summary of the method: (§3)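 GAL4-DBD fused to mouse CAR LBD (residues 118-358), wild-type or point mutant, cotransfected with UASx4-tk-luc reporter and pCMVβ into HEK293 cells. Cells were exposed to final 1 µM, 2 µM or 10 µM test chemical, or 0.1% v/v DMSO, for 24 h after transfection. Luciferase was normalized to β-galactosidase and set against empty GAL4 vector (=1.0). Mean ± standard deviation, three independent experiments.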

[8] = target: T1, Nuclear receptor subfamily 1 group I member 3; test: Decrease in steroid receptor coactivator 1 binding to mouse CAR L253F mutant […] at 2 uM by yeast two-hybrid assay; conditions: read-out: Activity; summary of the method: as §1
[9] = target: Nuclear receptor subfamily 1 group I member 3 (Mus musculus, UniProt O35627, L212A); test: Enhancement of steroid receptor co-activator 1 binding to mouse CAR L212A mutant […] at 2 uM by yeast two-hybrid assay; summary of the method: as §1
[10] = target: T3, Nuclear receptor subfamily 1 group I member 3; test: Enhancement of nuclear co-repressor receptor binding to mouse CAR F171L mutant […] at 2 uM by yeast two-hybrid assay; summary of the method: as §1
[11] = target: Nuclear receptor subfamily 1 group I member 3 (Mus musculus, UniProt O35627, I252L); test: Activation of mouse CAR I252L mutant expressed in HEK293 cells at 2 uM by mammalian one-hybrid assay; conditions: hek293, 2 µM; summary of the method: as §3
[12] = target: Nuclear receptor subfamily 1 group I member 3 (Mus musculus, UniProt O35627, Y336A); test: Activation of mouse CAR Y336A mutant expressed in HEK293 cells at 10 uM by mammalian one-hybrid assay; conditions: hek293, 10 µM
Summary of the method: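 GAL4 DBD fused to mouse CAR LBD (residues 118-358), wild type or point mutant, cotransfected with UASx4-tk-luc reporter and pCMVβ into HEK293 cells. Cells cultured with DMSO (0.1% v/v) or compound (final 1, 2 or 10 µM). Lysed 24 h post-transfection. Luciferase normalized to β-galactosidase, expressed relative to empty GAL4 vector (=1.0). Mean ± SD, three independent experiments.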

T1 sequence (O35627 whole entry L253F, the tested form may be a part): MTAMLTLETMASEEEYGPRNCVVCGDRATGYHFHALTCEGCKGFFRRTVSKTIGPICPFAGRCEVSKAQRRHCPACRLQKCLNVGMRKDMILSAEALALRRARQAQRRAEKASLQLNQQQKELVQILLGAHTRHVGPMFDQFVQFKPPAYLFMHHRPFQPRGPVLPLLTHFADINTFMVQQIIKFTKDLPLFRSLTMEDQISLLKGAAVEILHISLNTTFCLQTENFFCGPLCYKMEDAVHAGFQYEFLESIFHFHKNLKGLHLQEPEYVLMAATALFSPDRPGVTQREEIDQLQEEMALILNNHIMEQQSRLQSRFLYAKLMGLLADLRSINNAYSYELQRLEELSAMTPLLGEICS
T3 sequence (O35627 whole entry F171L): as the sequence (O35627 whole entry L253F, the tested form may be a part) above, with F171L, F253L counted along it
T2 sequence (O35627 whole entry F171A): as the sequence (O35627 whole entry L253F, the tested form may be a part) above, with F171A, F253L counted along it
Sequence of Nuclear receptor subfamily 1 group I member 3 (Mus musculus, UniProt O35627, I252L) (O35627 whole entry I252L): as the sequence (O35627 whole entry L253F, the tested form may be a part) above, with I252L, F253L counted along it
Sequence of Nuclear receptor subfamily 1 group I member 3 (Mus musculus, UniProt O35627, T350M) (O35627 whole entry T350M): as the sequence (O35627 whole entry L253F, the tested form may be a part) above, with F253L, T350M counted along it
Sequence of Nuclear receptor subfamily 1 group I member 3 (Mus musculus, UniProt O35627, Y336A) (O35627 whole entry Y336A, the tested form may be a part): as the sequence (O35627 whole entry L253F, the tested form may be a part) above, with F253L, Y336A counted along it
Sequence of Nuclear receptor subfamily 1 group I member 3 (Mus musculus, UniProt O35627, L212A) (O35627 whole entry L212A): as the sequence (O35627 whole entry L253F, the tested form may be a part) above, with L212A, F253L counted along it
Sequence of Nuclear receptor subfamily 1 group I member 3 (Mus musculus, UniProt O35627, N175A) (O35627 whole entry N175A, the tested form may be a part): as the sequence (O35627 whole entry L253F, the tested form may be a part) above, with N175A, F253L counted along it
Sequence of Nuclear receptor subfamily 1 group I member 3 (Mus musculus, UniProt O35627, H213A) (O35627 whole entry H213A, the tested form may be a part): as the sequence (O35627 whole entry L253F, the tested form may be a part) above, with H213A, F253L counted along it

Activity [1]: >= 50%
Compound: COc1ccc(C(=O)CCCc2ccccc2)cc1

Compound: Clc1cnc(Oc2ccc(Oc3ncc(Cl)cc3Cl)cc2)c(Cl)c1
activity at 1 µM [2]: < 50%
inhibition at 1 µM [3]: ≥ 50%
activity at 1 µM [4]: < 50%
activity at 1 µM [5]: < 50%

activity at 2 µM [6]: ≥ 50%
Activity [7]: > 100%
inhibition at 2 µM [8]: ≥ 50%
Activity [9]: >= 50%
Activity [10]: > 150%
Activity [11]: 50%
Compound: Clc1ccccc1C(c1ccccc1)(c1ccccc1)n1ccnc1 [CLOTRIMAZOLE]

Compound: COc1ccc(C(c2ccc(OC)cc2)C(Cl)(Cl)Cl)cc1 [METHOXYCHLOR]
Activity [12]: < 50%
